This passage reports Ratio results from ChEMBL document CHEMBL4368943 (J Med Chem, 2019).

Common to all, as to assay type: cell-based
The target in assay [1] is T1, von Hippel-Lindau disease tumor suppressor/Estrogen receptor/Cullin-2 (Homo sapiens, UniProt P03372+P40337+Q13617). Nature of the assay: Protac activity against VHL/cullin2/ERalpha in human MCF7 cells assessed as ERalpha degradation by measuring ER protein/GADPH ratio at 1 nM after 4 hrs by Western blot analysis relative to control. Put shortly: (§1)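 MCF-7 cells (DMEM, 10% FBS, passages 3−8) exposed 4 h. Lysed in RIPA with protease inhibitors; equal protein on 10% SDS-PAGE, PVDF, anti-ERα blot. Membranes stripped and reprobed for GAPDH. ERα/GAPDH ratio normalized to DMSO = 100; DC50 from densitometry of the dose series.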
T1 sequence (P03372 whole entry, looked up): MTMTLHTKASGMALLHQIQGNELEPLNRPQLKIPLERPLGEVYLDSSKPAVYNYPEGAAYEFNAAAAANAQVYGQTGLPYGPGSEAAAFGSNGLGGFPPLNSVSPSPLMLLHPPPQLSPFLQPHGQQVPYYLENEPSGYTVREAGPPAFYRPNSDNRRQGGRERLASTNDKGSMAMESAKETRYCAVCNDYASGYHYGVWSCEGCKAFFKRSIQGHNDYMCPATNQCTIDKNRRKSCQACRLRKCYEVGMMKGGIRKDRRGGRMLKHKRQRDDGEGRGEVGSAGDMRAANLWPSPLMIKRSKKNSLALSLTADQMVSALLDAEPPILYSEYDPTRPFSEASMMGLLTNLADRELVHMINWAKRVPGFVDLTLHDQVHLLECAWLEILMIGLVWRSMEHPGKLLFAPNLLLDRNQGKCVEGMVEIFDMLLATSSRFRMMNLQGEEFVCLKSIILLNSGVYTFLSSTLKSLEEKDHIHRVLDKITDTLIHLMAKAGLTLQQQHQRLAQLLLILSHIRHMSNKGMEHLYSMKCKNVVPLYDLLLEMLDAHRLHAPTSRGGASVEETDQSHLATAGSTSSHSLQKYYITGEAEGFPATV
T1 sequence (P40337 whole entry, looked up): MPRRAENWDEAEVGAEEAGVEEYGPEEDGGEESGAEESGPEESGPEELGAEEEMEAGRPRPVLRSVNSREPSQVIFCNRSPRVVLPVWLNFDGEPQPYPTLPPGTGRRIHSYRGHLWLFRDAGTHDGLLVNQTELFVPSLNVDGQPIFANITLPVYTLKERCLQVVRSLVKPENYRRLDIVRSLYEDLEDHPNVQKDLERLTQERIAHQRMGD
T1 sequence (Q13617 whole entry, looked up): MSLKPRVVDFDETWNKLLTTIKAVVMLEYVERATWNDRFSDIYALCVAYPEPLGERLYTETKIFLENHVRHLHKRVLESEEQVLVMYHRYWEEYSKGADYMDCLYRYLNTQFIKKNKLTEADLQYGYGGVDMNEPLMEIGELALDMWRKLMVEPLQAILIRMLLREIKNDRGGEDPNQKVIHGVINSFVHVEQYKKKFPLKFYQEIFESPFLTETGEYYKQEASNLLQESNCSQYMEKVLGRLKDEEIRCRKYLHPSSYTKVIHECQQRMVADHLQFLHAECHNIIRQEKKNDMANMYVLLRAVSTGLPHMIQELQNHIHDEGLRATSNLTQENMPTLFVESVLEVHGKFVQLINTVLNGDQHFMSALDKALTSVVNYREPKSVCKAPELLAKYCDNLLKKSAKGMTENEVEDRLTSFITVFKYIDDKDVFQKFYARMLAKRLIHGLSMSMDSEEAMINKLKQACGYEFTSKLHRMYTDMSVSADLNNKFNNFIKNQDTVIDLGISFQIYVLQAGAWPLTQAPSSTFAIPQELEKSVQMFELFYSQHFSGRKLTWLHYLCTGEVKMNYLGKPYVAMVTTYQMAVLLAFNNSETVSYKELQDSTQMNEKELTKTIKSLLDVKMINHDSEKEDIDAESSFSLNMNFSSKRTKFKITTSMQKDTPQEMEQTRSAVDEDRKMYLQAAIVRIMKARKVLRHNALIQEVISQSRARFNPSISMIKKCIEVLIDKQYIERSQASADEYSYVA

The target of assay [2] is T1, von Hippel-Lindau disease tumor suppressor/Estrogen receptor/Cullin-2. Description: Protac activity against VHL/cullin2/ERalpha in human MCF7 cells assessed as ERalpha degradation by measuring ER protein/GADPH ratio at 10 nM after 4 hrs by Western blot analysis relative to control. Put shortly:
as §1

Assay [3] shares this target. Description: Protac activity against VHL/cullin2/ERalpha in human MCF7 cells assessed as ERalpha degradation by measuring ER protein/GADPH ratio at 100 nM after 4 hrs by Western blot analysis relative to control. A digest of the protocol: as §1

For the molecule `CCN(CCOc1ccc(C(=O)c2c(-c3ccc(O)cc3)sc3cc(O)ccc23)cc1)CCC1CCN(CCCC(=O)N[C@H](C(=O)N2C[C@H](O)C[C@H]2C(=O)N[C@@H](C)c2ccc(-c3scnc3C)cc2)C(C)(C)C)CC1`, the Ratio was found to be 227 in assay [1], 91 in assay [2] and 98 in assay [3].
For `CCN(CCCCCCCC(=O)N[C@H](C(=O)N1C[C@H](O)C[C@H]1C(=O)N[C@@H](C)c1ccc(-c2scnc2C)cc1)C(C)(C)C)CCOc1ccc(Cn2c(-c3ccc(O)cc3)c(C)c3cc(O)ccc32)cc1`, the Ratio in assay [1] was 74; in assay [2] it was 10; in assay [3] it was 0.2.
As for `CCN(CCCCCCC(=O)N[C@H](C(=O)N1C[C@H](O)C[C@H]1C(=O)N[C@@H](C)c1ccc(-c2scnc2C)cc1)C(C)(C)C)CCOc1ccc(C(=O)c2c(-c3ccc(O)cc3)sc3cc(O)ccc23)cc1`, the figures for the Ratio in assay [1], in assay [2] and in assay [3] were 32, 8 and 6, respectively.
For `CCN(CCCCCCCC(=O)N[C@H](C(=O)N1C[C@H](O)C[C@H]1C(=O)NCc1ccc(-c2scnc2C)cc1)C(C)(C)C)CCOc1ccc(C(=O)c2c(-c3ccc(O)cc3)sc3cc(O)ccc23)cc1`, the Ratio is 79 in assay [1], 71 in assay [2] and 62 in assay [3].
In the same order, the values of `CCN(CCCCCCCCCC(=O)N[C@H](C(=O)N1C[C@H](O)C[C@H]1C(=O)N[C@@H](C)c1ccc(-c2scnc2C)cc1)C(C)(C)C)CCOc1ccc(C(=O)c2c(-c3ccc(O)cc3)sc3cc(O)ccc23)cc1` are 25, 0.4 and 0.3.
Take `Cc1ncsc1-c1ccc([C@H](C)NC(=O)[C@@H]2C[C@@H](O)CN2C(=O)[C@@H](NC(=O)CCCCCCCN(CCOc2ccc(C(=O)c3c(-c4ccc(O)cc4)sc4cc(O)ccc34)cc2)C(C)(C)C)C(C)(C)C)cc1`: the Ratio in assay [1] turned out to be 21; in assay [2] it was 0.2; in assay [3], 0.
With `CCN(CCCCc1cnn(CC(=O)N[C@H](C(=O)N2C[C@H](O)C[C@H]2C(=O)N[C@@H](C)c2ccc(-c3scnc3C)cc2)C(C)(C)C)c1)CCOc1ccc(C(=O)c2c(-c3ccc(O)cc3)sc3cc(O)ccc23)cc1`, the results for the Ratio in assay [1], in assay [2] and in assay [3] were 99, 20 and 12, respectively.
In the same order, the values of `CCN(CCC#Cc1cnn(CC(=O)N[C@H](C(=O)N2C[C@H](O)C[C@H]2C(=O)N[C@@H](C)c2ccc(-c3scnc3C)cc2)C(C)(C)C)c1)CCOc1ccc(C(=O)c2c(-c3ccc(O)cc3)sc3cc(O)ccc23)cc1` are 139, 45 and 24.
With `CCN(CCCCCCCC(=O)N[C@H](C(=O)N1C[C@H](O)C[C@H]1C(=O)N[C@@H](C)c1ccc(-c2scnc2C)cc1)C(C)(C)C)CCOc1ccc([C@@H]2c3ccc(O)cc3CC[C@@H]2c2ccccc2)cc1`, the Ratio came out at 74 in assay [1], 5 in assay [2] and 0.3 in assay [3].
With `Cc1ncsc1-c1ccc([C@H](C)NC(=O)[C@@H]2C[C@@H](O)CN2C(=O)[C@@H](NC(=O)CCCCCCCN(CCOc2ccc(C(=O)c3c(-c4ccc(O)cc4)sc4cc(O)ccc34)cc2)C2CC2)C(C)(C)C)cc1`, the Ratio was 20 in assay [1], 0.2 in assay [2] and 0.1 in assay [3].
For the molecule `Cc1ncsc1-c1ccc([C@H](C)NC(=O)[C@@H]2C[C@@H](O)CN2C(=O)[C@@H](NC(=O)CCCCCCCN(CCOc2ccc(C(=O)c3c(-c4ccc(O)cc4)sc4cc(O)ccc34)cc2)C2CCC2)C(C)(C)C)cc1`, the Ratio in assay [1] was determined as 15; in assay [2] it was 4; in assay [3] it was 0.1.
For the molecule `CCN(CCCCC(=O)N[C@H](C(=O)N1C[C@H](O)C[C@H]1C(=O)N[C@@H](C)c1ccc(-c2scnc2C)cc1)C(C)(C)C)CCOc1ccc(C(=O)c2c(-c3ccc(O)cc3)sc3cc(O)ccc23)cc1`, the Ratio in assay [1] was found to be 90; in assay [2] it was 129; in assay [3], 92.
Turning to `CCN(CCCCCCCC(=O)N[C@H](C(=O)N1C[C@H](O)C[C@H]1C(=O)N[C@@H](C)c1ccc(Cl)cc1)C(C)(C)C)CCOc1ccc(C(=O)c2c(-c3ccc(O)cc3)sc3cc(O)ccc23)cc1`, the values for the Ratio in assay [1], in assay [2] and in assay [3] were 99, 87 and 79, respectively.
With `C#Cc1ccc([C@H](C)NC(=O)[C@@H]2C[C@@H](O)CN2C(=O)[C@@H](NC(=O)CCCCCCCN(CC)CCOc2ccc(C(=O)c3c(-c4ccc(O)cc4)sc4cc(O)ccc34)cc2)C(C)(C)C)cc1`, the Ratio in assay [1] stood at 90; in assay [2], 24; in assay [3] it was 8.
Regarding `CCN(CCCC(=O)N[C@H](C(=O)N1C[C@H](O)C[C@H]1C(=O)N[C@@H](C)c1ccc(-c2scnc2C)cc1)C(C)(C)C)CCOc1ccc(C(=O)c2c(-c3ccc(O)cc3)sc3cc(O)ccc23)cc1`, the Ratio is 63 in assay [1], 139 in assay [2] and 135 in assay [3].
As for `Cc1ncsc1-c1ccc([C@H](C)NC(=O)[C@@H]2C[C@@H](O)CN2C(=O)[C@@H](NC(=O)CCCCCCCN(CCOc2ccc(C(=O)c3c(-c4ccc(O)cc4)sc4cc(O)ccc34)cc2)CC2CCC2)C(C)(C)C)cc1`, the Ratio came to 76 in assay [1], 1.3 in assay [2] and 0.2 in assay [3].
On to `CCC(=C(c1ccc(O)cc1)c1ccc(OCCN(CC)CCCCCCCC(=O)N[C@H](C(=O)N2C[C@H](O)C[C@H]2C(=O)N[C@@H](C)c2ccc(-c3scnc3C)cc2)C(C)(C)C)cc1)c1ccccc1`, for which the Ratio in assay [1] turned out to be 55; in assay [2], 24; in assay [3], 0.6.
For the molecule `CCN(CCCC#Cc1cnn(CCC(=O)N[C@H](C(=O)N2C[C@H](O)C[C@H]2C(=O)N[C@@H](C)c2ccc(-c3scnc3C)cc2)C(C)(C)C)c1)CCOc1ccc(C(=O)c2c(-c3ccc(O)cc3)sc3cc(O)ccc23)cc1`, the Ratio was 70 in assay [1], 0.5 in assay [2] and 0.4 in assay [3].
The like results for `CCC(=C(c1ccccc1)c1ccc(OCCN(CC)CCCCCCCC(=O)N[C@H](C(=O)N2C[C@H](O)C[C@H]2C(=O)N[C@@H](C)c2ccc(-c3scnc3C)cc2)C(C)(C)C)cc1)c1ccccc1` were, in that order, 103, 97 and 2.4.
On to `CCN(CCCCCCCC(=O)N[C@H](C(=O)N1C[C@H](O)C[C@H]1C(=O)N[C@@H](C)c1ccc(C#N)cc1)C(C)(C)C)CCOc1ccc(C(=O)c2c(-c3ccc(O)cc3)sc3cc(O)ccc23)cc1`, for which the figures for the Ratio in assay [1], in assay [2] and in assay [3] were 110, 86 and 80, respectively.
In the case of `Cc1ncsc1-c1ccc([C@H](C)NC(=O)[C@@H]2C[C@@H](O)CN2C(=O)[C@@H](NC(=O)CCCCCCCN(CCOc2ccc(C(=O)c3c(-c4ccc(O)cc4)sc4cc(O)ccc34)cc2)C(C)C)C(C)(C)C)cc1`, the Ratio in assay [1] is 28; in assay [2], 0.5; in assay [3], 0.2.
As to `CCN(CCCCCCCC(=O)N[C@H](C(=O)N1C[C@H](O)C[C@H]1C(=O)N[C@@H](C)c1ccc(C(C)C)cc1)C(C)(C)C)CCOc1ccc(C(=O)c2c(-c3ccc(O)cc3)sc3cc(O)ccc23)cc1`, the Ratio was found to be 138 in assay [1], 109 in assay [2] and 78 in assay [3].
